Shown are actives, neighbours in structure and some others; about 12% of the full set was active somewhere.
Cl transport mod – KCC2 cotransporter modulators, thallium flux, primary screen, cell-based, HEK293 KCC2, FluoZin-2 fluorescence, MLSMR. B-score of Tl+ flux slope (higher = more flux/activation; lower = inhibition) at 10 µM. KCC2 cells, thallium flux FluoZin-2 fluorescence. 190,000 compounds, 2.2% hits;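 active = thallium flux slope and its plate-corrected score both differing from the plate sample mean at a set confidence after two filtering rounds, in either direction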;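 note: slope of fluorescence scaled to starting intensity during 10 to 20 s after thallium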
Lmaj promast – Leishmania major promastigote growth inhibition, primary screen. Leishmania major promastigotes, resazurin fluorescence viability. inhibition, % at 10 µM. 200,000 compounds, 9% hits; in the data active = inhibition above about 50%;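 note: promastigotes grown with compound for 44 hours at 28 °C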
WT yeast gro inh – growth inhibition of WT strain, primary screen, mitochondrial fusion inhibitor project, WT and mutant strains, chemical genetic; mitochondrial fusion phenotypic screen; AID 1362, 2008; inhibition, % at 10 µM; 190,000 compounds, 2.1% hits; in the data active = inhibition above about 58%; tested in S. cerevisiae
Diaphorase inh – diaphorase inhibitors and chemical oxidizers, primary screen, counter-screen for diaphorase-coupled primary assays, biochemical, uHTS, resorufin fluorescence | AID 1217, 2008 | inhibition, % at 20 µM | 190,000 compounds, 0.69% hits | diaphorase resazurin-to-resorufin fluorescence, NADH, 16 min; bacterial (C. kluyveri) enzyme, not human;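 active = primary screen inhibition at 20 µM above a set limit, cut at about 50% in these data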;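 note: plate controls were DMSO with full reaction for no effect and wells lacking NADH for full effect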
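System: Bacterial diaphorase enzyme (C. kluyveri) | Incubation: 16-min room-temperature incubation before reading | Benchmarks: No-NADH positive control and DMSO neutral control | Measured by: Resorufin fluorescence 544/590 nm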
ROMK mod – ROMK potassium channel modulators, primary screen, cell-based, thallium flux, MLSMR library | ATP-sensitive inward rectifier potassium channel 1 (Homo sapiens), P48048 | Tet-inducible ROMK, thallium flux fluorescence; actives lie on both sides | B-score at 10 µM | 130,000 compounds, 2% hits;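 active = signal ratio slope over the read window, or its plate-corrected B-score, at least 3 SD from the plate mean, either direction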;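 note: B-score of the F/F0 ratio slope over 7 to 12 s after thallium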
Target sequence (P48048 whole entry, looked up): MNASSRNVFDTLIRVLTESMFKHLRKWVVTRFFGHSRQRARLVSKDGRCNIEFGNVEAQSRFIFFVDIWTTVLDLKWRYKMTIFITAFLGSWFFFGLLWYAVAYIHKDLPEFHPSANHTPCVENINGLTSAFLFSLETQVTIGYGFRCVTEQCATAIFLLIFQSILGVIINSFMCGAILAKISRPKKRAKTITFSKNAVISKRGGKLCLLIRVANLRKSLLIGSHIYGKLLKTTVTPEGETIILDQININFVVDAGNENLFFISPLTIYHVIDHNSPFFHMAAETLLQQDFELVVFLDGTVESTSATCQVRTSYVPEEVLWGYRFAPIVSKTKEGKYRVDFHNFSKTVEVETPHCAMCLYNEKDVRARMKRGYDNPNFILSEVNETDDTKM
Diaphorase act – compounds boosting diaphorase resazurin reduction – biochemical, uHTS, resorufin fluorescence, counter-screen for diaphorase-coupled primary assays, primary screen | Diaphorase/resazurin coupled assay, 16 min; stronger effect = higher value; 1 = vehicle wells, 0 = NADH-free wells | activation factor at 20 µM | 190,000 compounds, 0.005% hits | AID 1229, 2008;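 active = diaphorase activity raised at least twofold by the compound at 20 µM; inactive = activation factor below 2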
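Material: purified diaphorase enzyme from Clostridium kluyveri; Also added: 0.114 mM NADH and 0.1 mM resazurin, final amounts; Doses: single compound dose of 20 µM, 1% DMSO final; Times: 16 min enzyme reaction, ambient temperature; Detection: resorufin fluorescence, excitation 544 nm, emission 590 nm; Measure: increased resorufin signal from activators or reducing compounds.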
An asterisk follows results filed as active; . = not tested or not shown.

SMILES | Cl transport mod | Lmaj promast | WT yeast gro inh | Diaphorase inh | ROMK mod | Diaphorase act
CC(C)=NOc1nc(N(C)C)nc(N(C)C)n1 | 0.78 | -1 | -1 | 10 | -0.21 | 0.9
COc1ccc(CNS(=O)(=O)c2ccc(C3CNC(=O)C3)cc2)cc1 (configuration not stated) | -1.5 | 0 | -14 | 6 | . | 0.9
CSc1ccc(/C=N/NC(=O)c2ccc(O)cc2)cc1 | -2.9 | 96* | 13 | 3 | . | 1
Cc1[nH][nH]c(=O)c1C(c1ccc([N+](=O)[O-])cc1)c1c(C)[nH][nH]c1=O | -0.058 | . | . | . | . | .
CC1(C)C(C=C(Cl)Cl)C1C(=O)N1CCN(Cc2ccccc2)CC1 (configuration not stated) | -0.59 | 5 | 5 | 9 | -0.52 | 0.9
O=S(=O)(c1ccccc1Cl)N1CCC(O)(c2cccnc2)CC1 | 1 | -5 | 3 | 8 | -0.14 | 0.9
Cc1cccc(Cn2ccc(NC(=O)c3ccc4c(c3)OCO4)n2)c1 | -2.3 | 60* | 17 | 11 | . | 0.9
O=C(Cn1c(-c2ccccc2)noc1=O)Nc1ccc(S(=O)(=O)N2CCOCC2)cc1 | -0.62 | -8 | -3 | 16 | . | 0.8
Cc1c(Cl)cccc1NC(=S)NCCCN(C)C | 1.5 | 82* | -12 | 4 | . | 1
N#C/C(=C/c1cn(-c2ccccc2)nc1-c1cccc(OCc2ccc(F)cc2)c1)C(=O)NCCCn1ccnc1 | 2.2 | 100* | 50 | -9 | . | 1.1
COc1ccc(-n2c(SCC(=O)/C(C#N)=C(\C)N)nc3ccccc3c2=O)cc1OC | -0.23 | . | . | . | . | .
c1ccc(-c2noc(-c3ccc4c(c3)OCO4)n2)nc1 | 1 | -6 | 64* | 16 | . | 0.8
COc1ccc2nc(/N=C/c3c(C)[nH]n(-c4ccc(C)cc4C)c3=O)sc2c1 | 62* | 0 | -9 | 19 | . | 0.8
CN1/C(=C/C2CC(=O)NC2=O)C(C)(C)c2ccccc21 (configuration not stated) | . | 0 | 9 | 14 | -0.051 | 0.9
O=C(CCC1CCCC1)Nc1ccc([N+](=O)[O-])cn1 | 0.98 | 6 | 5 | 8 | . | 0.9
CC(NCc1ccc(N(C)C)cc1)C1CC2CCC1C2 (configuration not stated) | . | 98* | 4 | 16 | -1.8 | 0.8
O=C(N/N=C/c1c(F)c(F)c(F)c(F)c1F)c1cccc(S(=O)(=O)N2CCOCC2)c1 | 1.3 | -2 | 5 | 3 | -0.26 | 1
CCn1cc(CNC(=O)c2cccc([N+](=O)[O-])c2)cn1 | 0.087 | 89* | -6 | -10 | 0.0078 | 1.1
Cc1cc2cccc(C)c2nc1SCC(=O)NNC(=O)c1ccco1 | 2.5 | -12 | -12 | 6 | 0.26 | 0.9
O=C(NCCN1CCOCC1)c1ccc2c(c1)N(Cc1ccccc1F)C(=O)c1ccccc1S2 | 0.0035 | 100* | 19 | 9 | -1 | 0.9
Brc1ccc(Oc2ncc(CN3CCOCC3)s2)cc1 | -0.12 | 90* | 12 | 9 | . | 0.9
Cc1nn(-c2ccccc2)c(/N=C/c2ccccc2O)c1-c1ccccc1 | 0.09 | -9 | 10 | 2 | -0.29 | 1
COc1ccc(Cl)cc1NC(=S)N1CCN(C(=O)c2ccco2)CC1 | 0.16 | -2 | 3 | 13 | . | 0.9
CCc1cc2c(cc3c(=O)n(CC(=O)NCCCN4CC(C)CC(C)C4)ncn32)s1 (configuration not stated) | -0.096 | 84* | 10 | 13 | . | 0.9
OCCN1CCN(CC(O)COCC2COc3ccccc3O2)CC1 (configuration not stated) | 0.43 | -5 | -21 | 11 | 0.13 | 0.9
SMILES | Cl transport mod | Lmaj promast | WT yeast gro inh | Diaphorase inh | ROMK mod | Diaphorase act
CCc1cc(-c2n[nH]c(=S)n2-c2ccccc2C)cs1 | 1.7 | -4 | 60* | 31 | -0.34 | 0.7
CCC[n+]1cn(/C(C(=S)Nc2cccc(Cl)c2C)=C(/[O-])c2ccc(OC)c(OC)c2)c2ccccc21 | -0.56 | 7 | -13 | 21 | -1 | 0.8
CCOc1ccc2ncc(S(=O)(=O)c3ccccc3)c(N3CCN(c4ccc(OC)cc4)CC3)c2c1 | -0.061 | 100* | 52 | 11 | . | 0.9
CC(C)c1ccc(NCCC(=O)c2ccc(Br)cc2)cc1 | -0.37 | 6 | -10 | 0 | . | 1
COc1ccc(CN(C#N)c2nc(SC)nc(N(C)C)n2)cc1 | . | 42 | 29 | 24 | -1.2 | 0.8
CCOc1cc(/C=C/c2cc(C(=O)O)c3ccccc3n2)ccc1O | -0.084 | 75* | 10 | 6 | -0.26 | 0.9
CC/C(=N\NC(=S)Nc1ccc(OC)cc1)c1ccc(OC(F)F)cc1 | 8.7* | -4 | 49 | 18 | . | 0.8
COC(=O)C1=NN(N=O)C2(CC(=O)N(c3cc(C)cc(C)c3)C2=O)C1 (configuration not stated) | -1.3 | -6 | 13 | 15 | -1.1 | 0.9
O=C1CCC(C(=O)N2CCCC(C(=O)c3ccc4c5c(cccc35)CC4)C2)=NN1 (configuration not stated) | -0.14 | 1 | 5 | 4 | 0.006 | 1
OCCC1CN(Cc2cnc(-c3ccc(Cl)cc3)nc2)CCN1C1CCCC1 (configuration not stated) | 0.039 | . | . | . | . | .
CC1CCCN(C2=NC(=O)/C(=C/c3cn(-c4ccccc4)nc3-c3cccc(S(=O)(=O)N(C)C)c3)S2)C1 (configuration not stated) | . | 69* | -13 | 32 | -0.063 | 0.7
COc1ccc(OC)c(Nc2nc3nonc3nc2N2CCCC(C)C2)c1 (configuration not stated) | -1.3 | 40 | -1 | 7 | 1.2 | 0.9
O=S(=O)(NCCNc1ncc(C(F)(F)F)cc1Cl)C(F)(F)F | -1.6 | -4 | 83* | 14 | 0.39 | 0.9
CC(NC(=O)N(Cc1ccccc1)Cc1ccc2c(c1)OCO2)(C(F)(F)F)C(F)(F)F | 1.4 | 94* | 2 | 2 | . | 1
COc1ccc(CCCC(=O)N/N=C/c2cccc(OC)c2O)cc1C | -1.2 | 98* | -9 | 24 | . | 0.8
CC1=C(C(=O)OCCc2ccccc2)C(c2ccsc2)NC(=O)N1C (configuration not stated) | . | -2 | 17 | -5 | 0.0077 | 1.1
CCOc1ccc(C2Nc3ccc4ccccc4c3-c3c2c(=O)oc2ccccc32)cc1 (configuration not stated) | -0.5 | 56* | -13 | 11 | 0.65 | 0.9
O=C(/C=C/c1ccccc1Cl)c1ccc[nH]1 | -1.2 | 74* | 10 | 7 | 0.14 | 0.9
COCc1[nH]nc2c1C(c1sccc1C)C(C#N)=C(N)O2 (configuration not stated) | . | 72* | -36 | 13 | -3.5* | 0.9
CCN(CC)CCN1C(=O)c2ccccc2NC1c1ccc(C)cc1 (configuration not stated) | -0.064 | 57* | -9 | 10 | 0.0088 | 0.9
O=Cc1cnc(N2CCOCC2)nc1 | 0.49 | 47 | 13 | -9 | 0.96 | 1.1
